# Laboratory results: ChEMBL document CHEMBL5038583, “Highly Potent and Selective Butyrylcholinesterase Inhibitors for Cognitive Improvement and Neuroprotection” (J Med Chem, 2021)
# Active and inactive are the calls of the source. The rule behind the calls is not given here.
# Key:
# Cholinesterase [1] = biological target: Cholinesterase (Equus caballus, UniProt P81908); test: Inhibition of equine serum BChE using butyrylthiocholine iodide as substrate preincubated for 5 mins followed by substrate addition and measured after 2 mins by DTNB-reagent based Ellman's method
# Chain of Cholinesterase (Equus caballus, UniProt P81908) (P81908 whole entry): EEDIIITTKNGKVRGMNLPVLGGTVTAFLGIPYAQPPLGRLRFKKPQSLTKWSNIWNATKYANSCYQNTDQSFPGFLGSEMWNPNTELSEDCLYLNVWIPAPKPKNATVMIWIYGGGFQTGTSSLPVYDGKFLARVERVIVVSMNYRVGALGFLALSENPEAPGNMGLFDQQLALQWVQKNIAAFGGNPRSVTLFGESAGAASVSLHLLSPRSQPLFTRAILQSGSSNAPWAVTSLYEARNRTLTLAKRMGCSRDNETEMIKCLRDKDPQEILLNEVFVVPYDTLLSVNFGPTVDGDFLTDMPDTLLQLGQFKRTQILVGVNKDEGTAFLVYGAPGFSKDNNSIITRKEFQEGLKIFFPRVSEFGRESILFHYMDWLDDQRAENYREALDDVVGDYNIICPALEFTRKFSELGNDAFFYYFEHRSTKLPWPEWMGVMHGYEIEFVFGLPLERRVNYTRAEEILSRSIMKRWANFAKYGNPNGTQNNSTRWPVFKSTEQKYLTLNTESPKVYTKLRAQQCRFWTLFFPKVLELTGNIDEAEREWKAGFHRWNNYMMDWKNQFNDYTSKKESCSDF
# Cholinesterase [2] = biological target: Cholinesterase (Homo sapiens, UniProt P06276); test: Inhibition of human serum BChE using butyrylthiocholine iodide as substrate preincubated for 20 mins followed by substrate addition and measured after 2 mins by DTNB-reagent based Ellman's method
# Chain of Cholinesterase (Homo sapiens, UniProt P06276) (P06276 whole entry): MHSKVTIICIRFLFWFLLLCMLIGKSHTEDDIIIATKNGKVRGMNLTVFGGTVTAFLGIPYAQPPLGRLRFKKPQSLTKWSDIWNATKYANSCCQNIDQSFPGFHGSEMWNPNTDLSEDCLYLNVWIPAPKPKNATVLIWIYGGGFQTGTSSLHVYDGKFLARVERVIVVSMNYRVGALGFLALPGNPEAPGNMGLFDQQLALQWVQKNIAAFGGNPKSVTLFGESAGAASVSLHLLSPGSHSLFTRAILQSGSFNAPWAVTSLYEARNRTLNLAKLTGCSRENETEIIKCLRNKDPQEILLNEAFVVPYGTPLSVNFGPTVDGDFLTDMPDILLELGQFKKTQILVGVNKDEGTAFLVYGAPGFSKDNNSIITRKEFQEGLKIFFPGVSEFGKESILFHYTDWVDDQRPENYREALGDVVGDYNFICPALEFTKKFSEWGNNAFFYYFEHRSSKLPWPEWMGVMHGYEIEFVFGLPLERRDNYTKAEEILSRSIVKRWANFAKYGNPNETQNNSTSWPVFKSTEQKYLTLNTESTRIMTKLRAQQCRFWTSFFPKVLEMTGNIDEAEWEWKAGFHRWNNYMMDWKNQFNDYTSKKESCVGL
# Method in brief: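 hBChE at 0.015 units/mL with DTNB in phosphate buffer pH 8.0, preincubated 20 min at room temperature with at least six concentrations (10⁻⁴−10⁻⁹). Butyrylthiocholine iodide (0.075 M solution) added; A412 read after 2 min at 25 °C. IC50 from % activity vs log concentration; triplicates in at least three runs.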
# [3] = biological target: Cholinesterase (Equus caballus) (UniProt P81908); test: Inhibition of equine serum BChE at 10 uM using butyrylthiocholine iodide as substrate preincubated for 5 mins followed by substrate addition and measured after 2 mins by DTNB-reagent based Ellman's method relative to control; conditions: time 7.0 min
# Chain of Cholinesterase (Equus caballus) (P81908 whole entry): as the sequence (P81908 whole entry) above
# Method in brief: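 Ellman method with equine BChE at 2.5 units/mL in pH 8.0 phosphate buffer with DTNB. Preincubation 5 min at room temperature, then butyrylthiocholine iodide (0.075 M solution) added; absorbance at 412 nm after 2 min. Ethanol sample gives 100% activity. Triplicates, at least three runs.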
# Mus musculus [4] = test: Anti-alzheimer activity in amyloid beta(1 to 42)-induced ICR mouse model of cognitive impairment assessed as simplification of trajectories at 15 mg/kg, ig administered at days 2 to 14 by Morris water maze test; format: functional, organism-based
# Method in brief: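 ICR mice, n = 8 per group. Aggregated Aβ1-42 (5 mM DMSO stock incubated 24 h at 37 °C in saline at 2 mg/mL) given 10 μg per mouse icv on day 1; saline icv for sham. Compound 15 mg/kg intragastric on days 2−14; donepezil reference. Morris water maze training days 9−13, probe trial day 14; tracks recorded; mean ± SD.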
# [5] = Metabolic stability in human liver microsomes assessed as intrinsic clearance at 1 uM measured upto 45 mins in presence of NADPH by LC/MS/MS analysis; format: ADME, Microsome; conditions: read-out: CLH
# Method in brief: (§1)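 Human liver microsomes 0.5 mg/mL, compound 1 μM final, NADPH 2 mM, at 37 °C. Reactions stopped at 0, 5, 15, 30 and 45 min with acetonitrile containing imipramine internal standard. LC/MS/MS quantitation relative to 0 min; initial rates used for t1/2 and intrinsic clearance; ketanserin as assay control. Mean of two independent experiments.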
# [6] = Hepatotoxicity in ICR mouse assessed as change in alanine aminotransferase activity at 1 g/kg, ig administered daily for 14 days measured upto 36 hrs post-administration; format: toxicity; conditions: in vivo, po, 1000 mg/kg, 336 h, time 14 day
# Method in brief: (§2)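 Heparinized serum from ICR mice taken at 8, 22 and 36 h after oral compound or saline control; AST and ALT activities measured.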
# [7] = Metabolic stability in human liver microsomes assessed as half life at 1 uM measured upto 45 mins in presence of NADPH by LC/MS/MS analysis; format: ADME, Microsome; method in brief: as §1
# BV-2 = test: Cytotoxicity against mouse BV-2 cells assessed as survival rate at 100 uM incubated for 24 hrs by MTT assay; format: functional
# Method in brief: (§3)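 Cells seeded at 1 × 10⁴/well in DMEM with 10% FBS and left overnight, then given compound (DMSO stock diluted in DMEM) for 24 h at 37 °C. MTT added for 4 h, formazan dissolved in DMSO, absorbance read at 492 nm. Viability taken as OD treated/OD DMEM × 100%; IC50 from three independent experiments, mean SD.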
# PC-12 = test: Cytotoxicity against rat PC-12 cells assessed as survival rate at 10 uM incubated for 24 hrs by MTT assay; format: functional; method in brief: as §3
# Mus musculus [8] = test: Anti-alzheimer activity in amyloid beta(1 to 42)-induced ICR mouse model of cognitive impairment assessed as enhanced alternation performance by measuring total number of arm entries at 15 mg/kg, ig administered at days 2 to 14 and measured on day 15 by Y-maze test; format: functional
# Method in brief: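 Oligomerized Aβ1-42 (10 μg per mouse, icv) given on day 1; saline icv for sham. Dosing 15 mg/kg ig on days 2−14 (donepezil as positive control), n = 8. Spontaneous alternation read on day 15 in a three-arm grey PVC Y maze, arms at 120°. Mean SD.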
# SH-SY5Y = test: Cytotoxicity against human SH-SY5Y cells assessed as survival rate at 100 uM incubated for 24 hrs by MTT assay; format: functional; method in brief: as §3
# Mus musculus [9] = test: Anti-alzheimer activity in amyloid beta(1 to 42)-induced ICR mouse model of cognitive impairment assessed as reduction in escape latency time at 15 mg/kg, ig administered at days 2 to 14 by Morris water maze test; format: functional
# Method in brief: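 Mouse model by icv oligomerized Aβ1-42 (10 μg/mouse, aggregated 24 h at 37 °C in saline) on day 1; 15 mg/kg ig on days 2−14, n = 8. Morris water maze training on days 9−13, probe trial day 14, escape latency and track recorded. Mean SD.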
# HepG2 = test: Cytotoxicity against human HepG2 cells assessed as survival rate at 100 uM incubated for 24 hrs by MTT assay; format: functional; method in brief: as §3
# [10] = Toxicity in ICR mouse assessed as increase in body weight administered for 14 days and measured daily; conditions: in vivo, 15 mg/kg, 336 h
# [11] = Acute toxicity in ICR mouse assessed as abnormal behaviour at 1 g/kg, ig administered […]; conditions: in vivo, po, 1000 mg/kg
# Method in brief: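 Single dose of 1 g/kg given intragastrically on day 1 to overnight-fasted mice (15−18 g), suspended in 5% DMSO, 40% PEG 400, 55% saline. Male and female groups (n = 9), with vehicle controls. Death, daily behaviour and body mass followed over the next 2 weeks.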
# L02 = test: Cytotoxicity against human L02 cells assessed as survival rate at 100 uM incubated for 24 hrs by MTT assay; format: functional; method in brief: as §3
# Mus musculus [12] = test: Antialzheimer activity in ICR mouse assessed as reduction in scopolamine-induced cognitive impairment at 30 mg/kg, ig administered for 10 consecutive days by Morris water maze test; format: functional, organism-based; conditions: time 10.0 day
# Method in brief: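 Male ICR mice (8−10 weeks, 18−20 g), n = 8 per group. Compound at 15 or 30 mg/kg intragastric in DMSO/saline (10:90), given 30 min before scopolamine 3 mg/kg i.p., for 10 consecutive days; tacrine 15 mg/kg as reference. Morris water maze: 5 days of training, probe trial on day 6 with platform removed. Escape latency and trajectory recorded; mean ± SD.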
# [13] = Effective permeability of the compound in pH 7.4 PBS/EtOH (70:30) at 100 ug/ml incubated for 18 hrs by PAMPA-BBB assay; format: ADME; conditions: dose 100 µg/ml, read-out: Peff
# Method in brief: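 PAMPA-BBB with porcine brain lipid in dodecane (20 mg/mL) on PVDF filter. Donor holds compound at 100 μg/mL final (from 5 mg/mL DMSO stock) in PBS pH 7.4/EtOH 70:30; acceptor holds the same buffer. Incubated 18 h at 25 °C; donor and acceptor concentrations by UV at five wavelengths. Four wells, at least three runs, nine permeability standards; mean ± SD.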
# [14] = Hepatotoxicity in ICR mouse assessed as change in aspartate aminotransferase activity at 1 g/kg, ig administered daily for 14 days measured upto 36 hrs post-administration; format: toxicity; conditions: in vivo, po, 1000 mg/kg, 336 h, time 14 day; method in brief: as §2
# [15] = Hepatotoxicity in ICR mouse assessed as morphological changes in liver at 1 g/kg, ig administered daily for 14 days analysed after 22 hrs post-administration by hematoxylin and eosin staining based analysis; format: toxicity, tissue-based; conditions: in vivo, po, 1000 mg/kg, 336 h, time 14 day
# Method in brief: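 Liver from male mice taken 22 h after compound or vehicle; hematoxylin−eosin staining, viewed at ×100.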
# [16] = Acute toxicity in ICR mouse assessed as animal death at […]; conditions: in vivo, po, 1000 mg/kg, 336 h
smiles,measurement,setting,value
Cc1ccc(NC(=O)Cn2c(-c3nonc3N)nc3ccccc32)cc1,IC50,Cholinesterase [1],10300 nM
Nc1nonc1-c1nc2ccccc2n1CC(=O)Nc1cccc(F)c1,IC50,Cholinesterase [1],1040 nM
N#Cc1cccc(NC(=O)Cn2c(-c3nonc3N)nc3ccccc32)c1,IC50,Cholinesterase [1],51 nM
same,IC50,Cholinesterase [2],250 nM
Nc1nonc1-c1nc2ccccc2n1CC(=O)Nc1cccc(F)c1F,IC50,Cholinesterase [1],270 nM
CC(=O)Nc1cccc(NC(=O)Cn2c(-c3nonc3N)nc3ccccc32)c1,IC50,Cholinesterase [1],1130 nM
Nc1nonc1-c1nc2ccccc2n1CC(=O)Nc1ccc(Br)cc1,inhibition,[3],< 50%
Nc1nonc1-c1nc2ccccc2n1CC(=O)Nc1ccc2ccccc2c1,IC50,Cholinesterase [1],352000 nM
Nc1nonc1-c1nc2ccccc2n1CC(=O)Nc1ccc(Br)c2ccccc12,Activity,Mus musculus [4],Active
same,CLint scaled at 1 µM,[5],54 mL/min/kg
same,Activity,[6],Non-Toxic
same,half-life at 1 µM,[7],32.2 min
same,Activity,BV-2,55.66%
same,Activity,PC-12,52.21%
same,Activity,Mus musculus [8],Active
same,Activity,SH-SY5Y,62.37%
same,Activity,Mus musculus [9],Active
same,Activity,HepG2,73.24%
same,Activity,[10],Toxic
same,Activity,[11],Non-Toxic
same,Activity,L02,86.55%
same,Activity,Mus musculus [12],Active
same,IC50,Cholinesterase [1],6 nM
same,"Papp at 18 h, 100 ug/ml",[13],11.7 ×10⁻⁶ cm/s
same,Activity,[14],Non-Toxic
same,Activity,[15],Non-Toxic
same,Activity,[16],Non-Toxic
same,IC50,Cholinesterase [2],32 nM
Nc1ccc(NC(=O)Cn2c(-c3nonc3N)nc3ccccc32)cc1,inhibition,[3],< 50%
CC(=O)Nc1ccc(NC(=O)Cn2c(-c3nonc3N)nc3ccccc32)cc1,IC50,Cholinesterase [1],6540 nM
O=C(Cn1c(-c2ccccc2)nc2ccccc21)Nc1ccc2ncccc2c1,inhibition,[3],< 50%
Nc1nonc1-c1nc2ccccc2n1CCCCC(=O)Nc1ccc2ncccc2c1,inhibition,[3],< 50%
Nc1nonc1-c1nc2ccccc2n1CC(=O)Nc1ccccc1Cl,IC50,Cholinesterase [1],2730 nM
Nc1nonc1-c1nc2ccccc2n1CC(=O)Nc1cccc(Cl)c1,IC50,Cholinesterase [1],33 nM
same,IC50,Cholinesterase [2],128 nM
Cc1cccc(NC(=O)Cn2c(-c3nonc3N)nc3ccccc32)c1,IC50,Cholinesterase [1],236 nM
Nc1nonc1-c1nc2ccccc2n1CC(=O)Nc1ccc2ncccc2c1,IC50,Cholinesterase [1],705 nM
COC(=O)c1ccc(NC(=O)Cn2c(-c3nonc3N)nc3ccccc32)cc1,IC50,Cholinesterase [1],5380 nM
Cc1cc2nc(-c3nonc3N)n(CC(=O)Nc3ccc4ncccc4c3)c2cc1C,IC50,Cholinesterase [1],11300 nM
Cc1cc2nc(-c3nonc3N)n(CC(=O)Nc3cccc4ccccc34)c2cc1C,IC50,Cholinesterase [1],108 nM
CC(=O)c1ccc(NC(=O)Cn2c(-c3nonc3N)nc3ccccc32)cc1,IC50,Cholinesterase [1],2270 nM
Nc1nonc1-c1nc2ccccc2n1CC(=O)Nc1ccc2c(c1)OCO2,IC50,Cholinesterase [1],2210 nM
COC(=O)c1cccc(NC(=O)Cn2c(-c3nonc3N)nc3ccccc32)c1,IC50,Cholinesterase [1],27 nM
same,IC50,Cholinesterase [2],180 nM
COc1cc2c(cc1OC)C(=O)C(CC1CCN(Cc3ccccc3)CC1)C2 (configuration not stated) [DONEPEZIL],Activity,[10],Toxic
Nc1nonc1-c1nc2ccccc2n1CC(=O)Nc1ccccc1,IC50,Cholinesterase [1],2960 nM
Nc1nonc1-c1nc2ccccc2n1CC(=O)Nc1ccc2ccccc2n1,IC50,Cholinesterase [1],507 nM
O=C(Cn1c(-c2ccccc2[N+](=O)[O-])nc2ccccc21)Nc1ccc2ncccc2c1,inhibition,[3],< 50%
Cc1cccc(NC(=O)Cn2c(-c3nonc3N)nc3ccccc32)c1C,IC50,Cholinesterase [1],326 nM
Nc1nonc1-c1nc2ccccc2n1CC(=O)Nc1ccc(Cl)cc1,inhibition,[3],< 50%
Nc1nonc1-c1nc2ccccc2n1CC(=O)Nc1ccc([N+](=O)[O-])cc1,IC50,Cholinesterase [1],30 nM
same,IC50,Cholinesterase [2],80 nM
Nc1nonc1-c1nc2ccccc2n1CC(=O)Nc1ccccc1F,IC50,Cholinesterase [1],124 nM
Nc1nonc1-c1nc2ccccc2n1CC(=O)Nc1cccc(Br)c1,IC50,Cholinesterase [1],83 nM
same,IC50,Cholinesterase [2],212 nM
Nc1ccccc1-c1nc2ccccc2n1CC(=O)Nc1ccc2ncccc2c1,inhibition,[3],< 50%
Nc1nonc1-c1nc2ccccc2n1CC(=O)Nc1ccnc2ccccc12,IC50,Cholinesterase [1],51 nM
same,IC50,Cholinesterase [2],212 nM
COc1ccc(NC(=O)Cn2c(-c3nonc3N)nc3ccccc32)cc1,inhibition,[3],< 50%
Nc1nonc1-c1nc2ccccc2n1CC(=O)Nc1cccc2ncccc12,IC50,Cholinesterase [1],920 nM
COc1cc(NC(=O)Cn2c(-c3nonc3N)nc3ccccc32)cc(OC)c1OC,IC50,Cholinesterase [1],6640 nM
Nc1nonc1-c1nc2ccccc2n1CC(=O)Nc1ccc(-c2ccccc2)cc1,inhibition,[3],< 50%
Nc1nonc1-c1nc2ccccc2n1CCC(=O)Nc1ccc2ncccc2c1,IC50,Cholinesterase [1],253 nM
COc1cccc(NC(=O)Cn2c(-c3nonc3N)nc3ccccc32)c1,IC50,Cholinesterase [1],1710 nM
O=C(Cn1c(-c2ccoc2)nc2ccccc21)Nc1ccc2ncccc2c1,inhibition,[3],< 50%
Cc1cc2nc(-c3nonc3N)n(CC(=O)Nc3cnc4ccccc4c3)c2cc1C,IC50,Cholinesterase [1],28500 nM
CC(=O)c1cccc(NC(=O)Cn2c(-c3nonc3N)nc3ccccc32)c1,IC50,Cholinesterase [1],191 nM
